In ChEMBL document CHEMBL5058577, “EUbOPEN Chemogenomics Library 2 (Multiplex)” (2022):

Tested on: HEK-293T
Assay: Multiplex assay against HEK293T
Assay type: toxicity, cell-based
Conditions: human
Procedure, shortened: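 With compound added, live cells were imaged on a CQ1 microscope at 37°C and 5% CO2; staining with Hoechst33342, BioTracker Green Microtubule Cytoskeleton Dye, MitoTracker Red and Annexin V Alexa Fluor 680 had been done at seeding. The CellPathfinder machine-learning gating scheme split cells into Hoechst high-intensity objects or normal cells, normal cells into healthy, pyknosed or fragmented nuclei, and pyknosed cells into mitotic or apoptotic. The tubulin, mitochondrial-mass and membrane-permeability phenotypes are per cents of healthy-nucleus cells.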

[1] = 12 h, 1 µM, compound concentration 1 uM, replicate 1
[2] = 12 h, 1 µM, compound concentration 1 uM, replicate 2
[3] = 12 h, 10 µM, compound concentration 10 uM, replicate 1
[4] = 12 h, 10 µM, compound concentration 10 uM, replicate 2
[5] = 24 h, 1 µM, compound concentration 1 uM, replicate 1
[6] = 24 h, 1 µM, compound concentration 1 uM, replicate 2
[7] = 24 h, 10 µM, compound concentration 10 uM, replicate 1
[8] = 24 h, 10 µM, compound concentration 10 uM, replicate 2
[9] = 48 h, 1 µM, compound concentration 1 uM, replicate 1
[10] = 48 h, 1 µM, compound concentration 1 uM, replicate 2
[11] = 48 h, 10 µM, compound concentration 10 uM, replicate 1
[12] = 48 h, 10 µM, compound concentration 10 uM, replicate 2

## Cl.N=C(N)NC(=O)Cc1c(Cl)cccc1Cl [GUANFACINE HYDROCHLORIDE]
[1]
  Population Apoptotic (%): 29%
  Population Fragmented Nuclei (%): 3%
  Population Healthy Nuclei (%): 84%
  Population Hoechst High Intensity Objects (%): 7%
  Population Membrane Permeable-Phenotype (%): 0%
  Population Mitochondria Different-Phenotype (%): 46%
  Population Mitotic Cells (%): 70%
  Population Normal (%): 92%
  Population Pyknosed Nuclei (%): 11%
  Population Tubulin-Different-Phenotype (%): 31%
  Total Cell Count: 384
[2]
  Population Apoptotic (%): 47%
  Population Fragmented Nuclei (%): 5%
  Population Healthy Nuclei (%): 76%
  Population Hoechst High Intensity Objects (%): 12%
  Population Mitochondria Different-Phenotype (%): 67%
  Population Mitotic Cells (%): 52%
  Population Normal (%): 87%
  Population Pyknosed Nuclei (%): 17%
  Total Cell Count: 289
[3]
  Population Apoptotic (%): 52%
  Population Fragmented Nuclei (%): 12%
  Population Healthy Nuclei (%): 67%
  Population Hoechst High Intensity Objects (%): 7%
  Population Membrane Permeable-Phenotype (%): 0%
  Population Mitochondria Different-Phenotype (%): 61%
  Population Mitotic Cells (%): 47%
  Population Normal (%): 92%
  Population Pyknosed Nuclei (%): 20%
  Population Tubulin-Different-Phenotype (%): 43%
  Total Cell Count: 296
[4]
  Population Apoptotic (%): 34%
  Population Fragmented Nuclei (%): 8%
  Population Healthy Nuclei (%): 77%
  Population Hoechst High Intensity Objects (%): 10%
  Population Mitochondria Different-Phenotype (%): 69%
  Population Mitotic Cells (%): 65%
  Population Normal (%): 89%
  Population Pyknosed Nuclei (%): 14%
  Population Tubulin-Different-Phenotype (%): 38%
  Total Cell Count: 365
[5]
  Population Apoptotic (%): 36%
  Population Fragmented Nuclei (%): 8%
  Population Healthy Nuclei (%): 80%
  Population Hoechst High Intensity Objects (%): 4%
  Population Membrane Permeable-Phenotype (%): 0%
  Population Mitochondria Different-Phenotype (%): 27%
  Population Mitotic Cells (%): 63%
  Population Normal (%): 95%
  Population Pyknosed Nuclei (%): 11%
  Population Tubulin-Different-Phenotype (%): 21%
  Total Cell Count: 493
[6]
  Population Apoptotic (%): 50%
  Population Fragmented Nuclei (%): 4%
  Population Healthy Nuclei (%): 83%
  Population Hoechst High Intensity Objects (%): 10%
  Population Mitochondria Different-Phenotype (%): 42%
  Population Mitotic Cells (%): 50%
  Population Normal (%): 89%
  Population Tubulin-Different-Phenotype (%): 19%
  Total Cell Count: 344
[7]
  Population Apoptotic (%): 46%
  Population Fragmented Nuclei (%): 11%
  Population Healthy Nuclei (%): 75%
  Population Hoechst High Intensity Objects (%): 7%
  Population Membrane Permeable-Phenotype (%): 0%
  Population Mitochondria Different-Phenotype (%): 48%
  Population Mitotic Cells (%): 53%
  Population Normal (%): 92%
  Population Pyknosed Nuclei (%): 12%
  Population Tubulin-Different-Phenotype (%): 39%
  Total Cell Count: 343
[8]
  Population Apoptotic (%): 36%
  Population Fragmented Nuclei (%): 6%
  Population Healthy Nuclei (%): 83%
  Population Hoechst High Intensity Objects (%): 9%
  Population Mitochondria Different-Phenotype (%): 50%
  Population Mitotic Cells (%): 63%
  Population Normal (%): 90%
  Population Pyknosed Nuclei (%): 10%
  Population Tubulin-Different-Phenotype (%): 27%
  Total Cell Count: 454
[9]
  Population Apoptotic (%): 15%
  Population Fragmented Nuclei (%): 15%
  Population Healthy Nuclei (%): 78%
  Population Hoechst High Intensity Objects (%): 2%
  Population Membrane Permeable-Phenotype (%): 1%
  Population Mitochondria Different-Phenotype (%): 22%
  Population Mitotic Cells (%): 84%
  Population Normal (%): 97%
  Population Pyknosed Nuclei (%): 6%
  Population Tubulin-Different-Phenotype (%): 21%
  Total Cell Count: 680
[10]
  Population Apoptotic (%): 34%
  Population Fragmented Nuclei (%): 10%
  Population Healthy Nuclei (%): 79%
  Population Hoechst High Intensity Objects (%): 7%
  Population Membrane Permeable-Phenotype (%): 0%
  Population Mitochondria Different-Phenotype (%): 32%
  Population Mitotic Cells (%): 65%
  Population Normal (%): 92%
  Population Pyknosed Nuclei (%): 9%
  Population Tubulin-Different-Phenotype (%): 14%
  Total Cell Count: 560
[11]
  Population Apoptotic (%): 47%
  Population Fragmented Nuclei (%): 17%
  Population Healthy Nuclei (%): 73%
  Population Hoechst High Intensity Objects (%): 6%
  Population Membrane Permeable-Phenotype (%): 0%
  Population Mitochondria Different-Phenotype (%): 31%
  Population Mitotic Cells (%): 52%
  Population Normal (%): 93%
  Population Pyknosed Nuclei (%): 9%
  Population Tubulin-Different-Phenotype (%): 14%
  Total Cell Count: 421
[12]
  Population Apoptotic (%): 50%
  Population Fragmented Nuclei (%): 12%
  Population Healthy Nuclei (%): 80%
  Population Hoechst High Intensity Objects (%): 10%
  Population Mitochondria Different-Phenotype (%): 33%
  Population Mitotic Cells (%): 50%
  Population Normal (%): 89%
  Population Pyknosed Nuclei (%): 6%
  Population Tubulin-Different-Phenotype (%): 20%
  Total Cell Count: 612
